Series [1] deals with Mus musculus. Nature of the series: Biodistribution of intravenously injected [82Br]-labeled compound in spleen of BDF1 female mice bearing subcutaneous Lewis lung carcinoma after 24 hours. Type of series: ADME, organism-based. Conditions: in vivo, iv.
Series [2] concerns Mus musculus. Nature of the series: Biodistribution of intravenously injected [82Br]-labeled compound in spleen of BDF1 female mice bearing subcutaneous Lewis lung carcinoma after 4 hours. Type of series: ADME, organism-based. Conditions: in vivo, iv.
The subject of series [3] is Mus musculus. Nature of the series: Biodistribution of intravenously injected [82Br]-labeled compound in stomach of BDF1 female mice bearing subcutaneous Lewis lung carcinoma after 2 hours. Type of series: ADME, organism-based. Conditions: in vivo, iv.
For series [4], the system named is Mus musculus. The series can be described thus: Biodistribution of intravenously injected [82Br]-labeled compound in kidney of BDF1 female mice bearing subcutaneous Lewis lung carcinoma after 2 hours. Type of series: ADME, organism-based. Conditions: in vivo, iv. In a few lines:
(§1)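 Female BDF1 mice with subcutaneous Lewis lung carcinoma given an iv injection of [82Br]-labelled nucleoside, 47-130 μg carrying 20-60 kBq 82Br. Tissues were excised, weighed wet and γ-counted. Values are percent injected dose per gram of wet tissue, mean ± standard deviation of six animals, with organ-to-tumour ratios derived.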

In series [5] the test system is Mus musculus. Nature of the series: Biodistribution of intravenously injected [82Br]-labeled compound in stomach of BDF1 female mice bearing subcutaneous Lewis lung carcinoma after 1 hours. The class given is ADME, organism-based. Conditions: in vivo, iv.
Series [6] concerns Mus musculus. Nature of the series: Biodistribution of intravenously injected [82Br]-labeled compound in bone of BDF1 female mice bearing subcutaneous Lewis lung carcinoma after 4 hours. Type of series: ADME, organism-based, Bone element. The settings on record: in vivo, iv. The procedure, abridged: (§2)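 82Br-labeled nucleoside given intravenously to female BDF1 mice bearing subcutaneous Lewis lung carcinoma, at 47-130 μg carrying 20-60 kBq. Mice sacrificed at each time point. Wet-weighed tissues γ-counted. Values are percent injected dose per gram wet tissue, mean ± SD, n = 6.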

The subject of series [7] is Mus musculus. Nature of the series: Biodistribution of intravenously injected [82Br]-labeled compound in lung of BDF1 female mice bearing subcutaneous Lewis lung carcinoma after 8 hours. The class given is ADME, organism-based. The settings on record: in vivo, iv. The procedure, abridged:
as §1

In series [8] the test system is Mus musculus. Nature of the series: Biodistribution of intravenously injected [82Br]-labeled compound in heart of BDF1 female mice bearing subcutaneous Lewis lung carcinoma after 0.25 hours. The class given is ADME, organism-based. Conditions: in vivo, iv. In a few lines: as §1
The subject of series [9] is Mus musculus. Nature of the series: Biodistribution of intravenously injected [82Br]-labeled compound in kidney of BDF1 female mice bearing subcutaneous Lewis lung carcinoma after 24 hours. Type of series: ADME, organism-based. Conditions: in vivo, iv. In a few lines: as §1
The test system of series [10] is Mus musculus. Nature of the series: Biodistribution of intravenously injected [82Br]-labeled compound in heart of BDF1 female mice bearing subcutaneous Lewis lung carcinoma after 4 hours. Type of series: ADME, organism-based. The settings on record: in vivo, iv. The procedure, abridged:
as §1

In series [11] the test system is Mus musculus. The series can be described thus: Biodistribution of intravenously injected [82Br]-labeled compound in stomach of BDF1 female mice bearing subcutaneous Lewis lung carcinoma after 0.50 hours. The class given is ADME, organism-based. The settings on record: in vivo, iv, 0.5 h.
In series [12] the test system is Mus musculus. Nature of the series: Biodistribution of intravenously injected [82Br]-labeled compound in skin of BDF1 female mice bearing subcutaneous Lewis lung carcinoma after 24 hours. Type of series: ADME, organism-based, Zone of skin. The settings on record: in vivo, iv. The procedure, abridged: as §1
Series [13] has as its system Mus musculus. Nature of the series: Biodistribution of intravenously injected [82Br]-labeled compound in gut of BDF1 female mice bearing subcutaneous Lewis lung carcinoma after 24 hours. The class given is ADME, organism-based. Conditions: in vivo, iv. In a few lines:
as §1

Series [14] concerns Mus musculus. Nature of the series: Biodistribution of intravenously injected [82Br]-labeled compound in gut of BDF1 female mice bearing subcutaneous Lewis lung carcinoma after 0.25 hours. The class given is ADME, organism-based. The settings on record: in vivo, iv. In a few lines:
as §2

The subject of series [15] is Mus musculus. The series can be described thus: Biodistribution of intravenously injected [131I]-labeled compound in bone of BDF1 female mice bearing subcutaneous Lewis lung carcinoma after 0.5 hours. The class given is ADME, organism-based, Bone element. The settings on record: in vivo, iv. The procedure, abridged: (§3)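 Female BDF1 mice bearing subcutaneous Lewis lung carcinoma received a single intravenous dose of 0.5-1.8 μg of the 131I-labeled nucleoside (55-110 kBq). They were sacrificed at set times, and tissues were weighed wet and γ-counted. Activity is expressed as percent of injected dose per gram of wet tissue, given as mean ± standard deviation for six animals.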

The species entered for series [16] is Mus musculus. The series can be described thus: Other urinary compounds observed in BDF1 female mice bearing lewis lung tumor after 0-0.5 hr of injected [131I]-compound. The class given is functional, tissue-based. Conditions: Urine.
Series [17] concerns Mus musculus. The series can be described thus: Biodistribution of intravenously injected [131I]-labeled compound in kidney of BDF1 female mice bearing subcutaneous Lewis lung carcinoma after 0.5 hours. Type of series: ADME, organism-based. Conditions: in vivo, iv. In a few lines:
as §3

Series [18] concerns Mus musculus. The series can be described thus: Biodistribution of intravenously injected [131I]-labeled compound in spleen of BDF1 female mice bearing subcutaneous Lewis lung carcinoma after 8 hours. The class given is ADME, organism-based. Conditions: in vivo, iv. The procedure, abridged:
(§4)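 Female BDF1 mice with subcutaneous Lewis lung carcinoma given i.v. 0.5-1.8 μg of 131I-labeled nucleoside (55-110 kBq). Killed at set times. Tissues weighed wet and γ-counted. Radioactivity expressed as percent injected dose per gram wet tissue, mean ± SD of six animals.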

Series [19] relates to Mus musculus. Nature of the series: Biodistribution of intravenously injected [131I]-labeled compound in spleen of BDF1 female mice bearing subcutaneous Lewis lung carcinoma after 0.50 hours. The class given is ADME, organism-based. Conditions: in vivo, iv, 0.5 h. In a few lines: as §4
Series [20] concerns Mus musculus. Nature of the series: Biodistribution of intravenously injected [131I]-labeled compound in blood of BDF1 female mice bearing subcutaneous Lewis lung carcinoma after 8 hours. The class given is ADME, organism-based. Conditions: in vivo, iv. In a few lines: as §3
Series [21] is filed under the species Mus musculus. Nature of the series: Urinary [131I]- compound observed in BDF1 female mice bearing lewis lung tumor after 24 hr of injected [131I]-compound. Type of series: functional, tissue-based. The settings on record: Urine.
In series [22] the test system is Mus musculus. Nature of the series: Biodistribution of intravenously injected [131I]-labeled compound in lung of BDF1 female mice bearing subcutaneous Lewis lung carcinoma after 1 hours. The settings on record: in vivo, iv. The class given is ADME, organism-based. The procedure, abridged: as §3
The subject of series [23] is Mus musculus. Nature of the series: Biodistribution of intravenously injected [131I]-labeled compound in blood of BDF1 female mice bearing subcutaneous Lewis lung carcinoma after 2 hours. The class given is ADME, organism-based. Conditions: in vivo, iv. In a few lines:
as §3

For series [24], the system named is Mus musculus. The series can be described thus: Biodistribution of intravenously injected [131I]-labeled compound in kidney of BDF1 female mice bearing subcutaneous Lewis lung carcinoma after 1 hours. Conditions: in vivo, iv. The class given is ADME, organism-based. In a few lines:
as §3

For series [25], the species on record is Mus musculus. Nature of the series: Urinary [131I]- compound observed in BDF1 female mice bearing lewis lung tumor after 0-0.5 h of injected [131I]-compound. Conditions: Urine. The class given is functional, tissue-based.
The subject of series [26] is Mus musculus. Nature of the series: Biodistribution of intravenously injected [131I]-labeled compound in muscle of BDF1 female mice bearing subcutaneous Lewis lung carcinoma after 0.5 hours. Type of series: ADME, organism-based, Muscle tissue. Conditions: in vivo, iv. In a few lines: as §3
In series [27] the test system is Mus musculus. Nature of the series: Biodistribution of intravenously injected [131I]-labeled compound in gut of BDF1 female mice bearing subcutaneous Lewis lung carcinoma after 24 hours. Type of series: ADME, organism-based. The settings on record: in vivo, iv. The procedure, abridged:
as §3

The species named for series [28] is Mus musculus. Nature of the series: Other urinary compounds observed in BDF1 female mice bearing lewis lung tumor after 2-3 hr of injected [131I]-compound. Type of series: functional, tissue-based. Conditions: Urine.
Series [29] concerns Mus musculus. The series can be described thus: Biodistribution of intravenously injected [131I]-labeled compound in muscle of BDF1 female mice bearing subcutaneous Lewis lung carcinoma after 8 hours. The class given is ADME, organism-based, Muscle tissue. The settings on record: in vivo, iv. The procedure, abridged:
as §4

Series [30] concerns Mus musculus. The series can be described thus: Biodistribution of intravenously injected [131I]-labeled compound in spleen of BDF1 female mice bearing subcutaneous Lewis lung carcinoma after 4 hours. Type of series: ADME, organism-based. The settings on record: in vivo, iv. In a few lines: as §4
Series [31] relates to Mus musculus. The series can be described thus: Biodistribution of intravenously injected [131I]-labeled compound in kidney of BDF1 female mice bearing subcutaneous Lewis lung carcinoma after 0.25 hours. Type of series: ADME, organism-based. The settings on record: in vivo, iv. In a few lines: as §3
Series [32] deals with Mus musculus. Nature of the series: Biodistribution of intravenously injected [131I]-labeled compound in tumor of BDF1 female mice bearing subcutaneous Lewis lung carcinoma after 1 hours. Conditions: in vivo, iv. Type of series: ADME, organism-based. In a few lines: as §4
In series [33] the test system is Mus musculus. Nature of the series: Biodistribution of intravenously injected [131I]-labeled compound in blood of BDF1 female mice bearing subcutaneous Lewis lung carcinoma after 24 hours. Type of series: ADME, organism-based. Conditions: in vivo, iv. The procedure, abridged: as §3
In series [34] the test system is Mus musculus. Nature of the series: Biodistribution of intravenously injected [131I]-labeled compound in lung of BDF1 female mice bearing subcutaneous Lewis lung carcinoma after 8 hours. Type of series: ADME, organism-based. Conditions: in vivo, iv. The procedure, abridged: as §3
Series [35] concerns Mus musculus. Nature of the series: Biodistribution of intravenously injected [131I]-labeled compound in kidney of BDF1 female mice bearing subcutaneous Lewis lung carcinoma after 24 hours. The class given is ADME, organism-based. Conditions: in vivo, iv. The procedure, abridged: as §3
For series [36], the system named is Mus musculus. Nature of the series: Biodistribution of intravenously injected [131I]-labeled compound in stomach of BDF1 female mice bearing subcutaneous Lewis lung carcinoma after 0.25 hours. Type of series: ADME, organism-based. The settings on record: in vivo, iv. In a few lines:
as §4

In series [37] the test system is Mus musculus. Nature of the series: Biodistribution of intravenously injected [131I]-labeled compound in lung of BDF1 female mice bearing subcutaneous Lewis lung carcinoma after 0.5 hours. The settings on record: in vivo, iv. Type of series: ADME, organism-based. The procedure, abridged:
as §3

The test system of series [38] is Mus musculus. The series can be described thus: Biodistribution of intravenously injected [131I]-labeled compound in muscle of BDF1 female mice bearing subcutaneous Lewis lung carcinoma after 2 hours. Type of series: ADME, organism-based, Muscle tissue. The settings on record: in vivo, iv. In a few lines:
as §4

For `O=c1[nH]c(=O)n([C@H]2O[C@@H](CO)[C@H](O)[C@H]2F)cc1Br`, the Injected dose/g in the series on Mus musculus [1] was 0.24%; with Mus musculus [2], 0.28%; in the series on Mus musculus [3] it was 0.52%; with Mus musculus [4], 0.71%; with Mus musculus [5], 0.5%; with Mus musculus [6] it was 0.17%. Further, the Injected dose/g with Mus musculus [7] is listed as 0.46%; in the series with Mus musculus [8] it was 1.61%; in the series on Mus musculus [9], 0.36%; with Mus musculus [10], 0.49%; in the series on Mus musculus [11], 0.79%; in the series on Mus musculus [12], 0.22%. Moreover, the Injected dose/g in the series on Mus musculus [13] is 0.22%; with Mus musculus [14] it was 1.19%.

On to `O=c1[nH]c(=O)n([C@@H]2O[C@H](CO)[C@@H](O)[C@H]2F)cc1I`, for which the Injected dose/g in the series with Mus musculus [15] came out at 1.8%; with Mus musculus [17], 18.5%; in the series with Mus musculus [18] it was 1%; in the series with Mus musculus [19], 2.9%; with Mus musculus [20], 4.1%; in the series with Mus musculus [22], 7%. Moreover, the Injected dose/g was 8.9% in the series with Mus musculus [23]; 12% with Mus musculus [24]; 2% in the series with Mus musculus [26]; 0.07% with Mus musculus [27]; 0.7% in the series on Mus musculus [29]; 1.8% with Mus musculus [30]. Moreover, the Injected dose/g in the series on Mus musculus [31] is listed as 21.1%; with Mus musculus [32], 4.1%; in the series on Mus musculus [33], 0.16%; in the series on Mus musculus [34] it was 2.6%; in the series on Mus musculus [35], 0.14%; in the series with Mus musculus [36], 3.7%. The Injected dose/g is given as 7.5% in the series on Mus musculus [37] and 1.3% in the series with Mus musculus [38]. Besides, the Radioactive constituents worked out at 2.6% in the series listed under Mus musculus [16], 37.4% in the series filed under Mus musculus [21], 90.8% in the series listed under Mus musculus [25] and 3.5% in the series filed under Mus musculus [28].

Source of the values: ChEMBL document CHEMBL1124493, “Synthesis and tumor uptake of 5-82Br- and 5-131I-labeled 5-halo-1-(2-fluoro-2-deoxy-beta-D-ribofuranosyl)uracils” (J Med Chem, 1989).
